Measured values: ChEMBL document CHEMBL1124858, “Methylsulfamic acid esters. A new chemical class of oral antiarthritic agents” (1990)
Values joined by “and” are separate entries in the source; they are usually repeats but may differ in a detail not shown here. Equal values may be shown once. Active and inactive are the calls of the source. The calls are words filed in the database; no cut-off is given here.

Key:
Rattus norvegicus [1] = species on record: Rattus norvegicus; assay: 32-day X-ray(0= normal to 10= maximum joint destruction) was determined.; type: functional
Procedure, shortened: (§1)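 Adjuvant-induced arthritic rats were dosed orally once daily from day 18 through day 50 after adjuvant injection, on a therapeutic regimen. The uninjected joint was X-rayed and scored blind at 32 days on an arbitrary scale from 0 (normal) to 10 (maximum joint destruction). Values are mean ± SD, compared with vehicle control by Dunnett's t test (p < 0.05).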

Rattus norvegicus [2] = assay: Evaluated for the adjuvant-induced arthritis edema of uninjected paw on 11-day after 31.6 mg/kg dose of peroral administration of the compound; settings: route oral
Rattus norvegicus [3] = assay: Evaluated for the adjuvant-induced arthritis edema of uninjected paw on 32-day after 31.6 mg/kg dose of peroral administration of the compound; settings: route oral
Rattus norvegicus [4] = assay: Evaluated for the adjuvant-induced arthritis edema of uninjected paw on 32-day after 1 mg/kg dose of peroral administration of the compound; settings: route oral
Rattus norvegicus [5] = species on record: Rattus norvegicus; assay: Weight change of rat was determined; Not significant; type: functional, organism-based
Procedure, shortened: (§2)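 In adjuvant arthritic rats dosed orally from day 18 through day 50 post adjuvant injection, weight change was compared with vehicle control by Dunnett's t test.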

Rattus norvegicus [6] = assay: Evaluated for the carrageenan-induced pleural volume in rats at a dose of 100 mg/kg after peroral administration.; type: functional; settings: route oral
Procedure, shortened: (§3)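 Carrageenan-induced pleurisy in rats, Evans blue pleural effusion assay. Twenty oral doses, one per day, were given before carrageenan challenge. Pleural volume is mL ± SD, n = 6 per group, with % change from control and Dunnett's t test (p < 0.05).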

Rattus norvegicus [7] = assay: Evaluated for the adjuvant-induced arthritis edema of uninjected paw on 11-day after 10 mg/kg dose of peroral administration of the compound; settings: route oral
Rattus norvegicus [8] = assay: Evaluated for the […] on 32-day after 10 mg/kg dose of peroral administration of the compound; type: functional; settings: route oral
Procedure, shortened: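 Adjuvant-induced arthritic rat model with oral dosing from day 18 through day 50 post adjuvant. Edema was the volume change of the uninjected hind paw. The 11-day Δ is day 29 volume minus day 18 volume; the 32-day Δ is day 50 minus day 18. Values are mL ± SD against a vehicle control, by Dunnett's t test (p < 0.05).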

Rattus norvegicus [9] = assay: Evaluated for the adjuvant-induced arthritis edema of uninjected paw on 11-day after 1 mg/kg dose of peroral administration of the compound; settings: route oral
Rattus norvegicus [10] = assay: Evaluated for the carrageenan-induced pleural volume in rats at a dose of 4 mg/kg after peroral administration.; type: functional; settings: route oral; procedure, shortened: as §3
Mus musculus [11] = assay: Evaluated for the Delayed type hypersensitivity (DTH) response to methylated BSA (mBSA) in sensitive mice at a dose of 31.6.00 mg/kg after peroral administration; type: functional
Procedure, shortened: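 Delayed-type hypersensitivity in mice: sensitized to mBSA on day 0, dosed orally on days 4, 5, 6 and 7, then challenged with mBSA in the left hind paw on day 7. Paw weight was measured 24 h after challenge. n = 10 per group. Result is % change from sensitized positive control, by Dunnett's t test. Negative control received Freund's complete adjuvant without mBSA.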

Rattus norvegicus [12] = assay: Evaluated for the adjuvant-induced arthritis edema of uninjected paw on 11-day after 3.16 mg/kg dose of peroral administration of the compound; settings: route oral
Rattus norvegicus [13] = assay: Evaluated for the adjuvant-induced arthritis edema of uninjected paw on 32-day after 3.16 mg/kg dose of peroral administration of the compound; settings: route oral
Mus musculus [14] = assay: Evaluated for the delayed type hypersensitivity (DTH) response to methylated BSA (mBSA) in sensitive mice after peroral administration of 50 mg/kg; type: functional; settings: route oral
Procedure, shortened: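 Mice were sensitized to mBSA on day 0, dosed orally on days 4, 5, 6 and 7, and challenged with mBSA in the left hind paw on day 7. Paw weight was measured 24 h after challenge, with 10 mice per group. Negative controls received Freund's complete adjuvant without mBSA.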

Rattus norvegicus [15] = assay: Evaluated for the adjuvant-induced arthritis edema of uninjected paw on 32-day after 10 mg/kg dose of peroral administration of the compound; settings: route oral
Rattus norvegicus [16] = assay: Evaluated for the adjuvant-induced arthritis edema of uninjected paw on 32-day after 100 mg/kg dose of peroral administration of the compound; settings: route oral
Rattus norvegicus [17] = species on record: Rattus norvegicus; assay: X-rays scored on an arbitrary (0=normal to 10=max. joint destruction) scale in a blinded manner was determined; 32-day X-ray; type: functional; procedure, shortened: as §1
Rattus norvegicus [18] = assay: Evaluated for the adjuvant-induced arthritis edema of uninjected paw on 11-day after 100 mg/kg dose of peroral administration of the compound; settings: route oral
Rattus norvegicus [19] = assay: Evaluated for the carrageenan-induced pleural volume in rats at a dose of 3.16 mg/kg after peroral administration.; type: functional; settings: route oral; procedure, shortened: as §3
Rattus norvegicus [20] = species on record: Rattus norvegicus; assay: Weight change of rat was determined; + = significant increase in weight change from control; type: functional, organism-based; procedure, shortened: as §2

SMILES: CNS(=O)(=O)OC[C@H](COc1ccccc1OC)OS(=O)(=O)NC
- Score (Rattus norvegicus [1]): 7.86
- Edema (Rattus norvegicus [2]): 0.16 mL
- Edema (Rattus norvegicus [3]): -0.03 mL

SMILES: CNS(=O)(=O)OCC(COc1ccccc1OC)OS(=O)(=O)NC (stereo unspecified)
- Edema (Rattus norvegicus [4]): <-0.23 mL
- Weight change (Rattus norvegicus [5]): inactive
- Pleural volume (Rattus norvegicus [6]): 4.92 mL
- Score (Rattus norvegicus [1]): <5.82 and <5.77 and <6.9 and 7.8
- Edema (Rattus norvegicus [7]): <-0.39 mL
- Edema (Rattus norvegicus [8]): -0.41 mL and <-0.42 mL and <-0.61 mL
- Edema (Rattus norvegicus [9]): 0.1 mL
- Pleural volume (Rattus norvegicus [10]): 5.2 mL
- Paw weight (Mus musculus [11]): 179 mg
- Edema (Rattus norvegicus [12]): <-0.14 mL
- Edema (Rattus norvegicus [13]): <-0.38 mL

SMILES: O=P1(N(CCCl)CCCl)NCCCO1 (stereo unspecified) [CYCLOPHOSPHAMIDE ANHYDROUS]
- Paw weight (Mus musculus [14]): 153 mg

SMILES: CNS(=O)(=O)OC[C@@H](COc1ccccc1OC)OS(=O)(=O)NC
- Weight change (Rattus norvegicus [5]): inactive
- Score (Rattus norvegicus [1]): <4.96 and 6.64
- Edema (Rattus norvegicus [7]): <-0.33 mL
- Edema (Rattus norvegicus [15]): <-0.46 mL

SMILES: COc1ccccc1OCC(O)CO (stereo unspecified) [GUAIFENESIN]
- Edema (Rattus norvegicus [16]): -0.4 mL
- Score (Rattus norvegicus [17]): 8.83
- Weight change (Rattus norvegicus [5]): inactive
- Edema (Rattus norvegicus [18]): 0.07 mL

SMILES: COc1ccc2c(c1)c(CC(=O)O)c(C)n2C(=O)c1ccc(Cl)cc1 [INDOMETHACIN]
- Pleural volume (Rattus norvegicus [19]): 3.5 mL
- Weight change (Rattus norvegicus [20]): Active
- Score (Rattus norvegicus [1]): 3.54 and <4.07 and <3.8 and <4.04
